From ChEMBL document CHEMBL4837203, “Innovative C2-symmetric testosterone and androstenedione dimers: Design, synthesis, biological evaluation on prostate cancer cell lines and binding study to recombinant CYP3A4” (Eur J Med Chem, 2021)

Columns and labels:
Cytochrome P450 3A4 [1] = target: T1, Cytochrome P450 3A4 (Homo sapiens, UniProt P08684); experiment: Inhibition of recombinant human CYP3A4 using BFC as substrate; type: ADME
Method in brief: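 Codon-optimized full-length recombinant human CYP3A4 in a soluble reconstituted system. Activity measured was debenzylation of 7-benzyloxy-4-(trifluoromethyl)coumarin; IC50 values were determined.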

Cytochrome P450 3A4 [2] = target: T1, Cytochrome P450 3A4; experiment: Inhibition of human CYP3A4 assessed as dissociation constant; type: ADME
Method in brief: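 Spectral titration of 2 μM codon-optimized full-length human CYP3A4 in 0.1 M phosphate pH 7.4 with 20% glycerol and 1 mM DTT, at ambient temperature. Ligand was added from DMSO in small aliquots, keeping final solvent below 2%. Absorbance difference spectra were recorded, and Kd was taken from hyperbolic or quadratic fits to the titration plots.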

PC-3 = experiment: Antiproliferative activity against androgen-insensitive human PC-3 cells assessed as inhibition of cell growth incubated for 48 hrs by MTT assay; type: functional, cell-based; details: PC-3, 48 h
Method in brief: (§1)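 MTT assay. Cells were seeded at 8 × 10^3/well and left overnight, then grown 48 h in fresh medium with a range of compound concentrations. They were stained with 0.5 mg/mL MTT for 3 h, solubilised in 10% Triton X-100 in acidic isopropanol (0.1 N HCl), and read at 590 nm. Growth inhibition was calculated against control plates fixed on the treatment day. LNCaP and PC3 were kept in RPMI with 10% calf serum. Three replicate wells per condition, three independent repeats.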

LNCaP [3] = experiment: Antiproliferative activity against androgen-sensitive human LNCaP cells assessed as inhibition of cell growth incubated for 48 hrs by MTT assay; type: functional, cell-based; method in brief: as §1
DU-145 = experiment: Antiproliferative activity against androgen-insensitive human DU-145 cells assessed as inhibition of cell growth incubated for 48 hrs by MTT assay; type: functional, cell-based; details: DU-145, 48 h
LNCaP [4] = experiment: Antiproliferative activity against androgen-sensitive human LNCaP cells assessed as inhibition of testosterone-induced cell growth at 0.125 uM incubated for 48 hrs by MTT assay relative to non-stimulation; type: functional; set-up: scale not given: the % may be the effect or the level left
Method in brief: (§2)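 Androgen-stimulated proliferation in LNCaP: cells seeded at 8 × 10^3/well in RPMI with 10% FBS and grown 48 h. Then exposed 48 h to 0.1 nM testosterone alone or combined with test agent at 0.125–1 μM. Vehicle control was 0.1% DMSO. Read-out was MTT (3 h, 37 °C) at OD 590 nm, as fold induction versus vehicle. Triplicate wells ×3 repeats.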

LNCaP [5] = experiment: Antiproliferative activity against androgen-sensitive human LNCaP cells assessed as inhibition of DHT-induced cell growth at 1 uM incubated for 48 hrs by MTT assay relative to non-stimulation; type: functional; set-up: scale not given: the % may be the effect or the level left
Method in brief: (§3)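 LNCaP cells seeded at 8 × 10^3/well in RPMI with 10% FBS and grown 48 h. Then treated with 0.1 nM DHT alone or with test agent at 0.125, 0.25, 0.5 or 1 μM for 48 h. Control was 0.1% DMSO. MTT for 3 h at 37 °C, OD read at 590 nm. Growth expressed as fold of DMSO control. Triplicate wells, three independent repeats.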

LNCaP [6] = experiment: Antiproliferative activity against androgen-sensitive human LNCaP cells assessed as inhibition of testosterone-induced cell growth at 0.25 uM incubated for 48 hrs by MTT assay; type: functional; set-up: scale not given: the % may be the effect or the level left; method in brief: as §2
LNCaP [7] = experiment: Antiproliferative activity against androgen-sensitive human LNCaP cells assessed as inhibition of DHT-induced cell growth at 0.125 uM incubated for 48 hrs by MTT assay relative to non-stimulation; type: functional; set-up: scale not given: the % may be the effect or the level left; method in brief: as §3
LNCaP [8] = experiment: Antiproliferative activity against androgen-sensitive human LNCaP cells assessed as inhibition of DHT-induced cell growth at 0.5 uM incubated for 48 hrs by MTT assay relative to non-stimulation; type: functional; set-up: scale not given: the % may be the effect or the level left; method in brief: as §3
LNCaP [9] = experiment: Antiproliferative activity against androgen-sensitive human LNCaP cells assessed as inhibition of DHT-induced cell growth at 0.125 uM incubated for 48 hrs by MTT assay; type: functional; set-up: scale not given: the % may be the effect or the level left; method in brief: as §3
LNCaP [10] = experiment: Antiproliferative activity against androgen-sensitive human LNCaP cells assessed as inhibition of testosterone-induced cell growth at 0.5 uM incubated for 48 hrs by MTT assay relative to non-stimulation; type: functional; set-up: scale not given: the % may be the effect or the level left; method in brief: as §2
LNCaP [11] = experiment: Antiproliferative activity against androgen-sensitive human LNCaP cells assessed as inhibition of DHT-induced cell growth at 0.25 uM incubated for 48 hrs by MTT assay relative to non-stimulation; type: functional; set-up: scale not given: the % may be the effect or the level left
Method in brief: (§4)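 LNCaP cells were seeded at 8 × 10^3/well in medium with 10% FBS and grown 48 h. They were then exposed for 48 h to 0.1 nM testosterone or DHT, alone or with compound at 0.125, 0.25, 0.5 or 1 μM. Vehicle control was 0.1% DMSO. Read-out was MTT for 3 h at 37 °C, then OD 590 nm, given as fold proliferation versus vehicle. Triplicate wells, three independent repeats; SEM, n = 3.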

LNCaP [12] = experiment: Antiproliferative activity against androgen-sensitive human LNCaP cells assessed as inhibition of testosterone-induced cell growth at 1 uM incubated for 48 hrs by MTT assay relative to non-stimulation; type: functional; set-up: scale not given: the % may be the effect or the level left; method in brief: as §4

T1 sequence (P08684 whole entry): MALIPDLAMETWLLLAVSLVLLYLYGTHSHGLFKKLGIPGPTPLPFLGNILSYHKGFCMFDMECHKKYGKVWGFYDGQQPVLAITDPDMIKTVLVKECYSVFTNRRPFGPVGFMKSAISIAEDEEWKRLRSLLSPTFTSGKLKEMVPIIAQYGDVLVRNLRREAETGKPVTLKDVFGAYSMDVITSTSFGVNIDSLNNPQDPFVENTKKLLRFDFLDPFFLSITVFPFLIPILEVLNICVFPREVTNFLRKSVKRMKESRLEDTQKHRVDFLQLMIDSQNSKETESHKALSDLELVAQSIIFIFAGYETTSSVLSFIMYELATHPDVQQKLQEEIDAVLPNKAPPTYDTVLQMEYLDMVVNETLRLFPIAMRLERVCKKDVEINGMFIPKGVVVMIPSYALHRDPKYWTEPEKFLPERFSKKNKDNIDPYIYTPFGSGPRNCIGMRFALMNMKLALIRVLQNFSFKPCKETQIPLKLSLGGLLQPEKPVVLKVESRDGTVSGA

| Compound | IC50 (Cytochrome P450 3A4 [1]) [µM] | Kd (Cytochrome P450 3A4 [2]) [µM] | IC50 (PC-3) [µM] | IC50 (LNCaP [3]) [µM] | IC50 (DU-145) [µM] | Activity (LNCaP [4]) [%] | Activity (LNCaP [5]) [%] | Activity (LNCaP [6]) [%] | Activity (LNCaP [7]) [%] | Activity (LNCaP [8]) [%] | Activity (LNCaP [9]) [%] | Activity (LNCaP [10]) [%] | Activity (LNCaP [11]) [%] | Activity (LNCaP [12]) [%] |
| --- | --- | --- | --- | --- | --- | --- | --- | --- | --- | --- | --- | --- | --- | --- |
| C[C@]12CC[C@H]3[C@@H]([C@H](C/C=C/C[C@@H]4CC5=CC(=O)CC[C@]5(C)[C@H]5CC[C@]6(C)[C@@H](O)CC[C@H]6[C@H]45)CC4=CC(=O)CC[C@@]43C)[C@@H]1CC[C@@H]2O | 6.5 | 7.1 | – | – | – | – | – | – | – | – | – | – | – | – |
| C=C/C=C/[C@@H]1CC2=CC(=O)CC[C@]2(C)[C@H]2CC[C@]3(C)C(=O)CC[C@H]3[C@H]12 | – | – | 51.7 | 33.5 | 21.3 | – | – | – | – | – | – | – | – | – |
| CC(=O)O[C@]1(C(C)=O)CC[C@H]2[C@@H]3C=C(Cl)C4=CC(=O)[C@@H]5C[C@@H]5[C@]4(C)[C@H]3CC[C@@]21C [CYPROTERONE ACETATE] | – | – | 56.9 | 59.6 | 50.7 | – | – | – | – | – | – | – | – | – |
| C=C/C=C/[C@@H]1CC2=CC(=O)CC[C@]2(C)[C@H]2CC[C@]3(C)[C@H](O)CC[C@H]3[C@H]12 | – | – | 31.5 | 16.6 | 23.8 | – | – | – | – | – | – | – | – | – |
| C=C/C=C/[C@@H]1CC2=CC(=O)CC[C@]2(C)[C@H]2CC[C@]3(C)[C@@H](O)CC[C@H]3[C@H]12 | – | – | 34.1 | 28.8 | 29 | – | – | – | – | – | – | – | – | – |
| C[C@]12CC[C@H]3[C@@H]([C@H](/C=C/C=C/C=C/[C@@H]4CC5=CC(=O)CC[C@]5(C)[C@H]5CC[C@]6(C)[C@H](O)CC[C@H]6[C@H]45)CC4=CC(=O)CC[C@@]43C)[C@@H]1CC[C@H]2O | 22 | 1.6 | 44.5 | 37.1 | 21.4 | 82 | 100 | 100 | 54 | 86 | 45 | 112 | 84 | 84 |
| C[C@]12CC[C@H]3[C@@H]([C@H](/C=C/C=C/C=C/[C@@H]4CC5=CC(=O)CC[C@]5(C)[C@H]5CC[C@]6(C)[C@@H](O)CC[C@H]6[C@H]45)CC4=CC(=O)CC[C@@]43C)[C@@H]1CC[C@@H]2O | 1.2 | 5.5 | 13.6 | 12 | 14.4 | 45 | 100 | 86 | 76 | 83 | 45 | 100 | 83 | 98 |
| C[C@]12CC[C@H]3[C@@H]([C@H](C/C=C\C[C@@H]4CC5=CC(=O)CC[C@]5(C)[C@H]5CC[C@]6(C)[C@@H](O)CC[C@H]6[C@H]45)CC4=CC(=O)CC[C@@]43C)[C@@H]1CC[C@@H]2O | 0.8 | 0.37 | – | – | – | – | – | – | – | – | – | – | – | – |
| C[C@]12CCC(=O)C=C1C[C@@H](/C=C/C=C/C=C/[C@@H]1CC3=CC(=O)CC[C@]3(C)[C@H]3CC[C@]4(C)C(=O)CC[C@H]4[C@H]13)[C@@H]1[C@@H]2CC[C@]2(C)C(=O)CC[C@@H]12 | 3.6 | 1.4 | 29 | 72.7 | 53.6 | – | – | – | – | – | – | – | – | – |
| C[C@]12CC[C@H]3[C@@H](C([C@H]4C=CC[C@H]5C(=O)OC(=O)[C@@H]45)CC4=CC(=O)CC[C@@]43C)[C@@H]1CC[C@@H]2O (some centres not stated) | – | – | 62.5 | 131 | 86.5 | – | – | – | – | – | – | – | – | – |
